# Columns and labels:
# L1210 [1] = assay: Antileukemic activity against mouse L1210 cells allografted in female BDF1 mouse assessed as change in body weight at 50 mg/kg, ip administered daily for 9 days as Klucel suspension starting 24 hrs after tumor inoculation; format: functional; details: route intraperitoneal
# Method in brief: (§1)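 Ascitic fluid carrying L1210 cells was inoculated ip. Compound was given ip as a Klucel (hydroxypropylcellulose) suspension in nine daily doses, starting 24 h after inoculation. Body-weight difference (treated minus control) was recorded on day 5. Survival was scored as %T/C of mean survival time.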
# L1210 [2] = assay: Antileukemic activity against mouse L1210 cells allografted in female BDF1 mouse assessed as change in body weight at 100 mg/kg, ip administered daily for 9 days as Klucel suspension starting 24 hrs after tumor inoculation; format: functional; details: route intraperitoneal; method in brief: as §1
# L1210 [3] = assay: Antileukemic activity against mouse L1210 cells allografted in female BDF1 mouse assessed as change in body weight at 200 mg/kg, ip administered daily for 9 days as Klucel suspension starting 24 hrs after tumor inoculation; format: functional; details: route intraperitoneal; method in brief: as §1
# L1210 [4] = assay: Antileukemic activity against mouse L1210 cells allografted in female BDF1 mouse assessed as host mean survival time at 200 mg/kg, ip administered daily for 9 days as Klucel suspension starting 24 hrs after tumor inoculation relative to control; format: functional; details: route intraperitoneal
# Method in brief: (§2)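 L1210 leukemia given as an ascitic fluid cell inoculum, ip, to mice of the strain and sex in each line. Test material was given ip for nine daily doses starting 24 h after inoculation, in a Klucel (hydroxypropylcellulose) suspension. Read-out is mean survival time as %T/C versus controls, with >125 taken as significant.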
# L1210 [5] = assay: Antileukemic activity against mouse L1210 cells allografted in female BDF1 mouse assessed as host mean survival time at 100 mg/kg, ip administered daily for 9 days as Klucel suspension starting 24 hrs after tumor inoculation relative to control; format: functional; details: route intraperitoneal; method in brief: as §2
# L1210 [6] = assay: Antileukemic activity against mouse L1210 cells allografted in female BDF1 mouse assessed as host mean survival time at 50 mg/kg, ip administered daily for 9 days as Klucel suspension starting 24 hrs after tumor inoculation relative to control; format: functional; details: route intraperitoneal; method in brief: as §2
# Mus musculus [7] = assay: Toxicity in female BDF1 mouse allografted with mouse L1210 cells assessed as animal survival at 200 mg/kg, ip administered daily for 9 days as Klucel suspension starting 24 hrs after tumor inoculation measured on fifth day; format: organism-based; design: dose 200 mg/kg, route intraperitoneal; details: in vivo
# Method in brief: (§3)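 L1210 leukemia passaged as ascitic fluid and inoculated ip. Test agent given ip as a Klucel (hydroxypropylcellulose) suspension, nine daily doses starting 24 h after tumor inoculation. Acute toxicity read as toxicity-day survivors per group (out of 6), recorded on day 5. Animal weight difference T − C was also recorded. Follows NCI screening protocols.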
# Mus musculus [8] = assay: Toxicity in female BDF1 mouse allografted with mouse L1210 cells assessed as animal survival at 100 mg/kg, ip administered daily for 9 days as Klucel suspension starting 24 hrs after tumor inoculation measured on fifth day; format: organism-based; design: dose 100 mg/kg, route intraperitoneal; details: in vivo
# Method in brief: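 Female BDF1 mice bearing ip ascitic L1210 inoculum got nine daily ip doses in a Klucel suspension, starting 24 h after tumor inoculation. Toxicity was scored as toxicity-day survivors out of the group, recorded on the fifth day. Animal weight difference (T − C) was also tabulated.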
# Mus musculus [9] = assay: Toxicity in female BDF1 mouse allografted with mouse L1210 cells assessed as animal survival at 50 mg/kg, ip administered daily for 9 days as Klucel suspension starting 24 hrs after tumor inoculation measured on fifth day; format: organism-based; design: dose 50 mg/kg, route intraperitoneal; details: in vivo; method in brief: as §3
# Mus musculus [10] = assay: Toxicity in female CDF1 mouse allografted with mouse P388 cells assessed as animal survival at 400 mg/kg, ip administered daily for 9 days as saline with Tween-80 solution starting 24 hrs after tumor inoculation; format: organism-based; design: dose 400 mg/kg, route intraperitoneal; details: in vivo
# Method in brief: (§4)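 P-388 leukemia ascitic fluid implanted ip. Compound dosed ip in saline with Tween-80 vehicle, once daily for nine doses from 24 h after tumor inoculation. Acute toxicity scored as toxicity-day survivors per group. Survival was followed up to 30 days, with 30-day survival counted as "cure". Follows NCI screening protocols.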
# P388 [11] = assay: Antitumor activity against mouse P388 cells allografted in female CDF1 mouse assessed as disease cures by measuring 30-days host survival at 400 mg/kg, ip administered daily for 9 days as saline with Tween-80 solution starting 24 hrs after tumor inoculation relative to control; format: functional; details: route intraperitoneal
# Method in brief: (§5)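 P388 ascitic cell inoculum given ip to CDF1 mice of the sex in each line. Nine daily ip doses in saline with Tween-80 as vehicle, starting 24 h after inoculation. Median survival time expressed as %T/C (>125 significant); "cure" defined as 30-day survival.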
# P388 [12] = assay: Antitumor activity against mouse P388 cells allografted in female CDF1 mouse assessed as disease cures by measuring 30-days host survival at 200 mg/kg, ip administered daily for 9 days as saline with Tween-80 solution starting 24 hrs after tumor inoculation relative to control; format: functional; details: route intraperitoneal; method in brief: as §5
# P388 [13] = assay: Antitumor activity against mouse P388 cells allografted in female CDF1 mouse assessed as disease cures by measuring 30-days host survival at 100 mg/kg, ip administered daily for 9 days as saline with Tween-80 solution starting 24 hrs after tumor inoculation relative to control; format: functional; details: route intraperitoneal; method in brief: as §5
# P388 [14] = assay: Antitumor activity against mouse P388 cells allografted in female CDF1 mouse assessed as change in body weight at 400 mg/kg, ip administered daily for 9 days as saline with Tween-80 solution starting 24 hrs after tumor inoculation; format: functional; details: route intraperitoneal
# Method in brief: (§6)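 Ascitic fluid carrying P388 cells was inoculated ip. Compound was given ip in nine daily doses, starting 24 h after inoculation, in Klucel (hydroxypropylcellulose) suspension or in saline with Tween-80. Body-weight difference (treated minus control) was recorded on day 5. Survival was scored as %T/C of median survival time, and 30-day survival counted as cure.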
# P388 [15] = assay: Antitumor activity against mouse P388 cells allografted in female CDF1 mouse assessed as change in body weight at 200 mg/kg, ip administered daily for 9 days as saline with Tween-80 solution starting 24 hrs after tumor inoculation; format: functional; details: route intraperitoneal; method in brief: as §6
# P388 [16] = assay: Antitumor activity against mouse P388 cells allografted in female CDF1 mouse assessed as change in body weight at 100 mg/kg, ip administered daily for 9 days as saline with Tween-80 solution starting 24 hrs after tumor inoculation; format: functional; details: route intraperitoneal; method in brief: as §6
# Mus musculus [17] = assay: Toxicity in female CDF1 mouse allografted with mouse P388 cells assessed as animal survival at 200 mg/kg, ip administered daily for 9 days as saline with Tween-80 solution starting 24 hrs after tumor inoculation; format: organism-based; design: dose 200 mg/kg, route intraperitoneal; details: in vivo; method in brief: as §4
# Mus musculus [18] = assay: Toxicity in female CDF1 mouse allografted with mouse P388 cells assessed as animal survival at 100 mg/kg, ip administered daily for 9 days as saline with Tween-80 solution starting 24 hrs after tumor inoculation; format: organism-based; design: dose 100 mg/kg, route intraperitoneal; details: in vivo; method in brief: as §4
structure (smiles),measurement,setting,value
COC(=O)c1c(C(=O)OC)c(-c2ccc(Cl)c(Cl)c2)n2c1CCC2,Activity,L1210 [1],2.8 g
same,Activity,L1210 [2],3.4 g
same,Activity,L1210 [3],1.1 g
same,T/C,L1210 [4],98%
same,T/C,L1210 [5],88%
same,T/C,L1210 [6],91%
same,Activity,Mus musculus [7],Non-toxic
same,Activity,Mus musculus [8],Non-toxic
same,Activity,Mus musculus [9],Non-toxic
same,Activity,Mus musculus [10],Non-toxic
same,T/C,P388 [11],88%
same,T/C,P388 [12],89%
same,T/C,P388 [13],87%
same,Activity,P388 [14],-0.2 g
same,Activity,P388 [15],0.2 g
same,Activity,P388 [16],0.2 g
same,Activity,Mus musculus [17],Non-toxic
same,Activity,Mus musculus [18],Non-toxic
